Experimental data of several laboratories.
Lines come from different studies, so protocols differ.
Target: Cyclin-G-associated kinase (GAK, Homo sapiens, UniProt O14976)
Sequence (O14976 1-1311, as in one of the studies): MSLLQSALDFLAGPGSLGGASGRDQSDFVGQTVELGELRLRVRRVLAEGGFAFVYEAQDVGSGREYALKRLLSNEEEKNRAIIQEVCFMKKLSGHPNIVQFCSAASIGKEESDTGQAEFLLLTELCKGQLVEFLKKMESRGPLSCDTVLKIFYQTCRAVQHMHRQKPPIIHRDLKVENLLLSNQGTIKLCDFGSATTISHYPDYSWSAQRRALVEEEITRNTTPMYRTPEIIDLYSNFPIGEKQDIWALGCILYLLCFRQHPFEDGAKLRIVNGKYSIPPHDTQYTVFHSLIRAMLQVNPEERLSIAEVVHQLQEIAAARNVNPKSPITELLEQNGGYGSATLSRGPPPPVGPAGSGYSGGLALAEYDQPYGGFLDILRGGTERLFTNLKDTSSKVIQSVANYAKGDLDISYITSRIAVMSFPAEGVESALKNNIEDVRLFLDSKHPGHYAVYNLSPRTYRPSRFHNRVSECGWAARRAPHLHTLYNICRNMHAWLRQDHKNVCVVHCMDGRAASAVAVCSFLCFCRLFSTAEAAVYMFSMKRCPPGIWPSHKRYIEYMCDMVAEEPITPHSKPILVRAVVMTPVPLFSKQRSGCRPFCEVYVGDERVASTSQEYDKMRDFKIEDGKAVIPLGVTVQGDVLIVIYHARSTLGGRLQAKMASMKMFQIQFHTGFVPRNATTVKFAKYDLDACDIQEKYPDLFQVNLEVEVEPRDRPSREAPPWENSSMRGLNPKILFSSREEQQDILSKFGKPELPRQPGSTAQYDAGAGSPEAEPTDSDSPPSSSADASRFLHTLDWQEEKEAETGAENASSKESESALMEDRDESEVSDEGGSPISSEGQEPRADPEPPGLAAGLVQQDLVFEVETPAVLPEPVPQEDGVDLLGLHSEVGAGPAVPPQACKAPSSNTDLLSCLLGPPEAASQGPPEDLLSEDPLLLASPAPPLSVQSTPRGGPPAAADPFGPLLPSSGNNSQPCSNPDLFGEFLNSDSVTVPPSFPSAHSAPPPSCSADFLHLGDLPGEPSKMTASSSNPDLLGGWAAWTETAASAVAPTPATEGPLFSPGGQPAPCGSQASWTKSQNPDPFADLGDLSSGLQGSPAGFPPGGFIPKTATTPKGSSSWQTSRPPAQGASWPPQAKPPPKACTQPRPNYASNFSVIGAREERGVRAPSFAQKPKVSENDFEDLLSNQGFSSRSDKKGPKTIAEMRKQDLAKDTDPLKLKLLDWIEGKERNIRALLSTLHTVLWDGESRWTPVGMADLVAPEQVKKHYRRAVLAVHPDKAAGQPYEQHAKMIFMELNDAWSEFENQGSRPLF

SMILES | read-out | method | concentration | remaining binding [%]
O=C(c1ccc(Nc2ncc(Cl)c(-c3cc4ccccc4s3)n2)cc1)N1CCC(N2CCCC2)CC1 | binding | competition with immobilised ligand | 1 µM | 48
CN(C)c1nccc(-c2cnn3ncccc23)n1 | binding | – | 1 µM | 82
C[C@@H](c1cccc(C#N)c1)n1cc(Cl)cc(C(N)=O)c1=N | cell-free assay | competition with immobilised ligand | 1 µM | 100
O=C(NCCCN1CCOCC1)c1ccc(Nc2ncc(Cl)c(-c3ccc(Cl)s3)n2)cc1 | binding | competition with immobilised ligand | 1 µM | 15
C[C@@H]1CCN(c2nccc(-c3cnn4ncccc34)n2)C1 | binding | – | 1 µM | 40
Cn1nc(C(=O)NCc2ccc(C(=O)O)cc2)cc1-c1ccc2[nH]ccc2c1 | cell-free assay | competition with immobilised ligand | 0.1 µM | 90
COc1ncc2cc3ccccc3nc2c1C#N | cell-free assay | competition with immobilised ligand | 5 µM | 87
Cn1nc(C(F)(F)F)cc1-c1cnc(N2CCc3cc(S(=O)(=O)Nc4c(F)cc(Cl)cc4F)cc(N4CCCC4=O)c32)nc1 | cell-free assay | competition with immobilised ligand | 1 µM | 94
N[C@H]1CCN(c2nccc(-c3cnn4ncccc34)n2)C1 | binding | – | 1 µM | 80
O=C(NCC1CCOCC1)c1n[nH]cc1NC(=O)c1c(F)cccc1F | binding | competition with immobilised ligand | 1 µM | 88
CNC(=O)[C@@H]1CC[C@@H](n2c(-c3ccc4cnccc4c3)nc3ccc(C(=O)NCc4cccc(C(N)=O)c4)cc32)C1 | binding | competition with immobilised ligand | 1 µM | 100
N#CC1(c2ccccn2)CCN(Cc2cc(C(=O)N3CCCC3)c(=O)n3ccccc23)CC1 | cell-free assay | competition with immobilised ligand | 1 µM | 100
CCN1CCN(Cc2ccc(C(=O)Nc3ccc(C)c(Oc4ccc5c(c4)CC(=O)N5)c3)cc2C(F)(F)F)CC1 | binding | competition with immobilised ligand | 1 µM | 100
CCS(=O)(=O)c1cc2cc(C[C@](O)(CC(C)(C)c3ccc(F)cc3C(N)=O)C(F)(F)F)[nH]c2cn1 | cell-free assay | competition with immobilised ligand | 1 µM | 100
F[C@@H]1CCN(c2nccc(-c3cnn4ncccc34)n2)C1 | binding | – | 1 µM | 85
COc1cnc(Nc2cccc(S(N)(=O)=O)c2)nc1N1CCN(c2ccccc2)CC1 | binding | competition with immobilised ligand | 1 µM | 85
c1cncc(-c2cccc(Nc3nccc(NC4CCCCC4)n3)c2)c1 | binding | competition with immobilised ligand | 10 µM | 42
Cc1cnc(Nc2ccc(C(=O)N3CCC(N4CCCC4)CC3)cc2)nc1-c1cc2ccccc2s1 | binding | competition with immobilised ligand | 1 µM | 8.2
Cc1cnn2ncc(-c3ccnc(N(C)C)n3)c2c1 | binding | – | 1 µM | 52
O=C(O)c1cc(-c2ccc(C3CCNCC3)cc2)c2ccc(-c3ccc(C(F)(F)F)cc3)cc2c1 | cell-free assay | competition with immobilised ligand | 1 µM | 100
CN(C)c1nccc(-c2cnc3ncccn23)n1 | binding | – | 1 µM | 72
C[C@H](c1ccc(F)cc1)N(Cc1cccc(C(=O)O)c1)C(=O)c1cnc2ccccc2c1 | cell-free assay | competition with immobilised ligand | 1 µM | 98
